Compound activity from PubChem.
RAD54 branch = inhibitors of human RAD54 branch migration | inhibition, % at 10.4 µM | AID 602329 | Q92698 | 0.14% of 360,000 active | RAD54 Holliday junction branch migration, FAM/BHQ fluorescence;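 active means mean normalized replicate activity at least 40 and at least half of replicates scoring 40 or more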;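 further: inhibitors cause a drop in the FAM fluorescence signal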
RAD52 inh = inhibitors of human RAD52 DNA annealing | P43351 | inhibition, % at 18.7 µM | recombinant RAD52 DNA annealing, FRET fluorescence | AID 651710 | 0.46% of 360,000 active;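 active means every replicate showing at least 50% inhibition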
Target sequence (P43351 whole entry, looked up): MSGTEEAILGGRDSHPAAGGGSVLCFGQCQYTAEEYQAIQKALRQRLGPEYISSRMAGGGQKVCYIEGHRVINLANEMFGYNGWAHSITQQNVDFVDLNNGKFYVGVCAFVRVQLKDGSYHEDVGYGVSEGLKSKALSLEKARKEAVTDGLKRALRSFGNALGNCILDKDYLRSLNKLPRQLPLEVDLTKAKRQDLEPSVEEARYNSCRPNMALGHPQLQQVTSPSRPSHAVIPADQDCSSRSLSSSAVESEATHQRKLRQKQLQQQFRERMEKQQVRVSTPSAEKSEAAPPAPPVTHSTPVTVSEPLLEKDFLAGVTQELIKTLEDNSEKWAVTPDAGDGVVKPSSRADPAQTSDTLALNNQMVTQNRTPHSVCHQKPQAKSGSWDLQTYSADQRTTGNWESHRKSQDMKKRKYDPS
Cneo AK release = causes C. neoformans cell lysis | adenylate kinase release luminescence, 4 h; normalised: neutral wells 0, clomiphene wells 100 | lysis activity, % at 15 µM | 0.2% of 360,000 active;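 active means mean lysis activity across replicates of at least 80%, whatever share of replicates individually reach that level; inactive means mean lysis activity below 80%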
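Assay system: C. neoformans cells. Amount: yeast cell density of 5 × 10^6 cells/mL. Technique: AK luminescence. Buffer or medium: YPD. Times: static 4 h at 37 °C with compound, 1 h detection. Dosing: single-point compound dose. Read-out: lysis from increased AK signal.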
PglD DTNB = inhibitors of Campylobacter jejuni PglD acetyltransferase | purified PglD enzyme, DTNB colorimetric CoA detection | inhibition, % at 12.5 µM | 0.098% of 360,000 active | AID 602405; in the data active means inhibition above about 16%, passing the limit was not always enough
rRNA inh HTS = selective bacterial rRNA inhibition in E. coli; E. coli WT GFP vs humanized-ribosome RFP mutants, fluorescence, 24 h; stronger effect = lower value; DMSO median 0, no signal -100; GFP signal change (wild-type ribosome), % (no concentration beside the values); 1.6% of 350,000 active;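 active means significant combined selectivity score with lowered wild-type GFP, culture density cut under 30%, mutant RFP and density less affected; inactive means any of these conditions unmet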
Hits are given with their value; 0 = inactive; - = no result shown. Compounds with a hit are over-represented: about 1.9% of the library has one in this group of screens.

SMILES	RAD54 branch	RAD52 inh	Cneo AK release	PglD DTNB	rRNA inh HTS
CN1CCN(C(=O)C[C@@H]2CC[C@@H]3[C@H](COC[C@@H](O)CN3C(=O)Nc3cc(Cl)cc(Cl)c3)O2)CC1	0	0	0	0	0
C[C@@H]1CN([C@H](C)CO)C(=O)c2cc(NS(=O)(=O)c3ccc(Cl)cc3)ccc2O[C@@H]1CN(C)S(=O)(=O)c1ccc(F)cc1	0	0	0	0	0
O=C(Cc1ccc(Cl)cc1)N1CCc2ccccc2C1	0	0	0	0	-28
N#Cc1cccc(-c2ccc(C3[C@@H]4CN(C(=O)Nc5ccccc5)C[C@H]3N4)cc2)c1 (some centres not stated)	-	0	-	-	0
Cc1ccccc1S(=O)(=O)N1CCCCN2[C@H](CO)[C@H](c3ccc(-c4ccccc4)cc3)[C@H]2C1	0	73	0	0	-
CN(C)c1cccc(C(=O)Nc2ccc3nc4n(c(=O)c3c2)CCCCC4)c1	0	0	0	0	-25.6
CN(C(=O)COC(=O)c1cnc(Cl)c(Cl)c1)C1CCCCC1	0	0	0	0	-14
CCN(C[C@H]1N[C@@](CC)(C(=O)OC)[C@H]2C(=O)N(C)C(=O)[C@@H]12)C(=O)Nc1ccc(C(F)(F)F)cc1	0	0	0	0	-24.4
OC(CNCCc1ccccc1)COc1ccc(OCC(O)CNCCc2ccccc2)cc1 (configuration not stated)	0	0	0	0	0
O=C(Nc1ccc(F)c(F)c1)c1ccc(F)c(S(=O)(=O)N2CCC3(CC2)OCCO3)c1	-	0	-	-	-27
C=CCOc1ccc(CN(C)CC(=O)Nc2ccccc2[N+](=O)[O-])cc1	0	0	0	-	-24.5
CCCC#Cc1ccc([C@@H]2[C@@H](CO)N3C(=O)CN(C(=O)c4cccc(F)c4)C[C@H]23)cc1	-	-	-	-	0
O=C(NC(=S)Nc1ccccc1N1CCOCC1)c1ccccc1F	0	0	0	0	-34.0
CCn1c(COc2ccccc2)nnc1SCC(=O)Nc1cc(OC)ccc1OC	0	-	0	0	-
O=C1N/C(=N\S(=O)(=O)Cc2ccccc2)S/C1=C/c1cc([N+](=O)[O-])ccc1O	-	0	-	-	-20
Cc1cccc2sc(N(CCCN(C)C)C(=O)c3ccco3)nc12	0	0	0	0	0
CCOC(=O)Cc1csc(NC(=O)c2cc3ccccc3o2)n1	-	0	-	-	-19
c1ccc(CN2CCN(C3CCCSc4ccccc43)CC2)cc1 (configuration not stated)	0	0	0	0	-30
CCOC(=O)CC(=O)CSc1nc2c(sc(=S)n2-c2ccc(OCC)cc2)c(=O)[nH]1	0	0	0	0	-28
COc1cc2c(cc1OC)CN(C1CCCN(Cc3cc(Cl)ccc3O)C1)CC2 (configuration not stated)	0	0	0	0	-28
C[C@@H]1CN([C@H](C)CO)C(=O)c2cccc(NC(=O)c3ccncc3)c2O[C@H]1CN(C)C(=O)Nc1ccccc1	0	0	103.6	0	0
O=C(NCC1CCCO1)c1onc(CSc2ccc(F)cc2)c1C(=O)O (configuration not stated)	0	0	0	0	0
C[C@H](CO)N1C[C@H](C)[C@@H](CN(C)Cc2ccc(Cl)c(Cl)c2)Oc2ccc(NC(=O)C3CC3)cc2CC1=O	0	0	0	0	0
CC(=O)N[C@@H]1CC[C@@H](CCNC(=O)Nc2ccc(C(F)(F)F)cc2)O[C@H]1CO	0	0	0	0	0
O=C(Nc1ccc(F)cc1)N[C@@H]1C=C[C@@H](CC(=O)N2CCCCC2)O[C@H]1CO	0	0	0	0	0
SMILES	RAD54 branch	RAD52 inh	Cneo AK release	PglD DTNB	rRNA inh HTS
CN(C)CCCNC(=O)C[C@@H]1CC[C@H]2[C@@H](COC[C@H](O)CN2CC2CCCCC2)O1	-	65	-	-	0
C[C@@H]1CN([C@H](C)CO)C(=O)c2cc(NC(=O)Nc3ccc(C(F)(F)F)cc3)ccc2O[C@@H](C)CCCCO[C@@H]1CN(C)S(=O)(=O)c1ccc(Cl)cc1	0	-	0	0	0
CN1[C@H](C(=O)NCCN2CCCC2)[C@@H](CO)[C@@H]2Cn3c(ccc(/C=C/c4ccccc4)c3=O)[C@@H]21	-	0	-	-	0
O=S(=O)(Cc1ccccc1)NCC[C@H]1CC[C@H](NS(=O)(=O)c2ccccc2)[C@@H](CO)O1	0	0	0	0	0
Nc1c(C(=O)N/N=C/c2cccnc2)oc2nc(-c3ccco3)cc(-c3ccco3)c12	0	0	0	0	0
COc1ccc(CN(C)C[C@H]2Oc3c(NC(=O)c4nc5ccccc5s4)cccc3C(=O)N([C@H](C)CO)C[C@@H]2C)cc1	0	0	0	0	0
CN(C)C(=O)c1cccc(-c2ccc(C3[C@H]4CNC[C@@H]3N4Cc3cccc(C(F)(F)F)c3)cc2)c1 (some centres not stated)	-	0	-	-	0
